Test results reported in ChEMBL document CHEMBL4665645, “Role of the NMDA Receptor in the Antitumor Activity of Chiral 1,4-Dioxane Ligands in MCF-7 and SKBR3 Breast Cancer Cells” (ACS Med Chem Lett, 2019).

Key:
SK-BR-3 = test: Cytotoxicity against human SK-BR-3 cells assessed as reduction in cell viability incubated for 48 hrs by SRB assay; assay type: functional
Procedure, shortened: (§1)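 Followed the NCI SRB protocol: cells exposed 48 h to a range of concentrations. GI50 is the concentration giving 50% net growth inhibition; TGI is 100% growth inhibition; LC50 kills 50% of initial cells. Mean ± SE of three separate experiments.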

MCF7 = test: Cytotoxicity against human MCF7 cells assessed as reduction in cell viability after 48 hrs by SRB assay; assay type: functional; procedure, shortened: as §1

SMILES	GI50 (SK-BR-3)	LC50 (concentration killing 50% of initial cells) (SK-BR-3)	TGI (SK-BR-3)	GI50 (MCF7)	LC50 (concentration killing 50% of initial cells) (MCF7)	TGI (MCF7)
NCC1COCC(c2ccccc2)(c2ccccc2)O1 (racemic)	31.2 µM	> 300 µM	200 µM	74.4 µM	253 µM	137 µM
C[C@]12N[C@H](Cc3ccccc31)c1ccccc12 [DIZOCILPINE]	> 300 µM	–	> 300 µM	> 300 µM	–	> 300 µM
CN[C@]1(c2ccccc2Cl)CCCCC1=O [ESKETAMINE]	> 300 µM	–	> 300 µM	> 300 µM	–	> 300 µM
